# Source: ChEMBL document CHEMBL1145447, “Synthetic studies of neoclerodane diterpenes from Salvia divinorum: preparation and opioid receptor activity of salvinicin analogues” (J Med Chem, 2007)
# Active and inactive are the calls of the source. The calls are words filed in the database; no cut-off is given here.
# Legend:
# [1] = target: Opioid receptors; mu & kappa (Homo sapiens) (UniProt P41145+P35372); test: Selectivity for kappa opioid receptor over mu opioid receptor; assay type: protein assay
# [2] = target: Opioid receptors; delta & kappa (Homo sapiens) (UniProt P41145+P41143); test: Selectivity for kappa opioid receptor over delta opioid receptor; assay type: protein assay
# [3] = target: T1, Delta-type opioid receptor (Homo sapiens, UniProt P41143); test: Displacement of [125I]IOXY from human delta opioid receptor expressed in CHO cells; assay type: cell-based
# Method in brief: (§1)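 Membranes from CHO cells stably transfected with the respective human opioid receptor cDNA (hMOR-, hDOR-, hKOR-CHO). Radioligand [125I]IOXY (SA 2200 Ci/mmol) labels µ, δ and κ sites. Incubation in 50 mM Tris-HCl pH 7.4 with bacitracin, bestatin, leupeptin and chymostatin. Nonspecific binding is defined with 10 µM naloxone. Ki is the mean ± SD of at least two independent determinations.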
# [4] = target: T2, Kappa-type opioid receptor (Homo sapiens, UniProt P41145); test: Displacement of [125I]IOXY from human kappa opioid receptor expressed in CHO cells; assay type: cell-based
# Method in brief: as §1, with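 “hKOR-CHO).” for “hKOR-CHO). Radioligand [125I]IOXY (SA 2200 Ci/mmol) labels µ, δ and κ sites.”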
# Mu-type opioid receptor [5] = target: T3, Mu-type opioid receptor (Homo sapiens, UniProt P35372); test: Displacement of [125I]IOXY from human mu opioid receptor expressed in CHO cells; assay type: cell-based
# Method in brief: as §1, with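 “hKOR-CHO).” for “hKOR-CHO). Radioligand [125I]IOXY (SA 2200 Ci/mmol) labels µ, δ and κ sites.”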
# Mu-type opioid receptor [6] = target: T3, Mu-type opioid receptor; test: Antagonist activity at human mu opioid receptor expressed in CHO cells by [35S]GTP-gamma-S binding assay; assay type: functional, cell-based
# Method in brief: (§2)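 Antagonism is measured in a [35S]GTP-γ-S binding assay in CHO cells stably transfected with human δ, κ or µ opioid receptor cDNA. Result is given as Ke, the mean ± SD of at least two independent determinations. Test compounds come from 10 mM stocks in 100% DMSO + 10 mM 2-mercaptoethanol, stored at -80 °C. They are diluted in buffer containing 1 mg/mL BSA.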
# [7] = target: T1, Delta-type opioid receptor; test: Antagonist activity at human delta opioid receptor expressed in CHO cells by [35S]GTP-gamma-S binding assay; assay type: functional, cell-based; method in brief: as §2
# [8] = target: T2, Kappa-type opioid receptor; test: Activity at human kappa opioid receptor expressed in CHO cells by [35S]GTP-gamma-S binding assay relative to U69593; assay type: functional, cell-based
# Method in brief: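 [35S]GTP-γ-S binding in hKOR-CHO cells (stably transfected human receptor). Emax is the percent stimulation relative to the maximal stimulation by U69,593 run in parallel. EC50 and Emax are the mean ± SE of at least three independent experiments. Emax is compared with U69,593 by one-way ANOVA with Dunnett's test. Drug dilutions are made in buffer with 1 mg/mL BSA, from 10 mM DMSO/2-mercaptoethanol stocks.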
# [9] = target: T2, Kappa-type opioid receptor; test: Antagonist activity at human kappa opioid receptor expressed in CHO cells by [35S]GTP-gamma-S binding assay; assay type: functional, cell-based; method in brief: as §2
# T1 sequence (P41143 whole entry): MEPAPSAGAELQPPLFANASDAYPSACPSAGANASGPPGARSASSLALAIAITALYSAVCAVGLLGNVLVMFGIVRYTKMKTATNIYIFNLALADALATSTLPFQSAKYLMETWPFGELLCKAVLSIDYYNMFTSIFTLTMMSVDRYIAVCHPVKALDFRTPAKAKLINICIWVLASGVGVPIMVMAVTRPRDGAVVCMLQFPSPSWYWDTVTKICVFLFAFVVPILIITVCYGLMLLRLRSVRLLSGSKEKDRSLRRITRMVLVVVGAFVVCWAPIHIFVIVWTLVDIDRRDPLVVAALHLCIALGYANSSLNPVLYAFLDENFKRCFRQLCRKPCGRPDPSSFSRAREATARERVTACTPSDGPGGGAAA
# Opioid receptors; delta & kappa (Homo sapiens), sequence (P41143 whole entry, looked up): as the sequence (P41143 whole entry) above
# Opioid receptors; delta & kappa (Homo sapiens), sequence (P41145 whole entry, looked up): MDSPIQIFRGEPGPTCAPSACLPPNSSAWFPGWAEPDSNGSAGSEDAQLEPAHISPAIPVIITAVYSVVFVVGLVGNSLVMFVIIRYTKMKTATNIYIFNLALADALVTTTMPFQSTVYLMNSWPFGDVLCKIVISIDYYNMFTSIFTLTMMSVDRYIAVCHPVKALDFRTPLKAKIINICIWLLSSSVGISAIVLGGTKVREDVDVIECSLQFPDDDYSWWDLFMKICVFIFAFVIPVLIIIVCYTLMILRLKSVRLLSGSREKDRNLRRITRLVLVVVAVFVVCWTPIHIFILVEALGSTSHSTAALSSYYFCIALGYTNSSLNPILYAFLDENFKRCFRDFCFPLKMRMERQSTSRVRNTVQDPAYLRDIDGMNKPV
# Opioid receptors; mu & kappa (Homo sapiens), sequence (P35372 whole entry, looked up): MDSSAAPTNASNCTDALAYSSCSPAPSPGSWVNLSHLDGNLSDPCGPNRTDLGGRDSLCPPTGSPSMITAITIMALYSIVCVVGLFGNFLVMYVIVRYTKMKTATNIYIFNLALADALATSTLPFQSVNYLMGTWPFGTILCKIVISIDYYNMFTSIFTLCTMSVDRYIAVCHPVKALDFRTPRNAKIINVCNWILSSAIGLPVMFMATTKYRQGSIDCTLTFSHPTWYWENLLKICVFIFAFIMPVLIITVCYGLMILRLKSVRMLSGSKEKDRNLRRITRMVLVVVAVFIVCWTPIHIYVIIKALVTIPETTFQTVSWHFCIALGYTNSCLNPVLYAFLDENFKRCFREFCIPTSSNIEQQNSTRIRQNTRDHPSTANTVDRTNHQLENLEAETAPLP
# Opioid receptors; mu & kappa (Homo sapiens), sequence (P41145 whole entry, looked up): as the sequence (P41145 whole entry, looked up) above
# T3 sequence (P35372 whole entry): as the sequence (P35372 whole entry, looked up) above
# T2 sequence (P41145 whole entry): as the sequence (P41145 whole entry, looked up) above
SMILES,Ratio Ki [1],Ratio Ki [2],Ki [3] [µM],Ki [4] [µM],Ki (Mu-type opioid receptor [5]) [µM],Activity (Mu-type opioid receptor [6]),Activity [7],Emax [8] [%],EC50 [9] [µM],Ki (Mu-type opioid receptor [6]) [µM],Ke [7] [µM],Ke [9] [nM],Activity [9],Ke (Mu-type opioid receptor [6]) [nM]
COC(=O)[C@@H]1C[C@H](OC(C)=O)C(=O)[C@H]2[C@@]1(C)CC[C@H]1C(=O)O[C@H](C3CC(OC)OC3OC)C[C@]21C (some centres not stated),120,> 250,> 10,0.04,4.81,–,–,–,–,–,–,–,–,–
COC(=O)[C@@H]1C[C@H](OC(C)=O)C(=O)[C@H]2[C@@]1(C)CC[C@H]1C(=O)O[C@H]([C@@H]3CCOC3)C[C@]21C,–,–,> 10,0.0037,9.79,inactive,inactive,81,0.75,–,–,–,–,–
COC(=O)[C@@H]1C[C@H](OC(C)=O)C(=O)[C@H]2[C@@]1(C)CC[C@H]1C(=O)OC([C@]3(O)[C@H](OC)O[C@H](OC)[C@H]3OC(C)=O)C[C@]21C (some centres not stated),–,–,> 10,> 10,> 10,–,–,–,–,–,–,–,–,–
COC(=O)[C@@H]1C[C@H](OC(C)=O)C(=O)[C@H]2[C@@]1(C)CC[C@H]1C(=O)O[C@H](C3=C[C@@H](OC)O[C@H]3OC)C[C@]21C,21,> 55,> 10,0.18,3.74,–,–,–,–,2.93,1.28,2370,–,–
COC(=O)[C@@H]1C[C@H](OC(C)=O)C(=O)[C@H]2[C@@]1(C)CC[C@H]1C(=O)O[C@H]([C@@H]3C[C@@H](OC)O[C@@H]3OC)C[C@]21C,> 400,> 400,> 10,0.025,> 10,–,–,95,2.35,1.37,> 10,–,–,–
COC(=O)[C@@H]1C[C@H](OC(C)=O)C(=O)[C@@H]2[C@@]3(C)C[C@@H](c4nc(C)no4)OC(=O)[C@H]3CC[C@]21C,> 10,> 10,> 10,0.99,> 10,–,–,–,–,1.53,4.23,5680,–,–
COC(=O)[C@@H]1C[C@H](OC(C)=O)C(=O)[C@H]2[C@@]1(C)CC[C@H]1C(=O)O[C@H]([C@@H]3C[C@@H](OC)O[C@H]3OC)C[C@]21C,> 80,> 80,> 10,0.125,> 10,inactive,inactive,–,–,–,–,–,inactive,–
COC(=O)[C@@H]1C[C@H](OC(C)=O)C(=O)[C@H]2[C@@]1(C)CC[C@H]1C(=O)O[C@H](C3CCOC3)C[C@]21C (some centres not stated),–,–,> 10,0.014,–,–,–,–,–,–,–,–,–,–
COC(=O)[C@@H]1C[C@H](OC(C)=O)C(=O)[C@@H]2[C@@]3(C)C[C@@H]([C@]4(O)[C@@H](OC)O[C@@H](OC)[C@H]4O)CC(=O)[C@@H]3CC[C@]21C [SALVINICIN B],1.4,1.4,> 10,7.02,> 10,–,–,–,–,–,–,–,–,–
COC(=O)[C@@H]1C[C@H](OC(C)=O)C(=O)[C@H]2[C@@]1(C)CC[C@H]1C(=O)OC([C@]3(O)[C@@H](OC)O[C@@H](OC)[C@H]3OC(C)=O)C[C@]21C (some centres not stated),–,–,> 10,> 10,> 10,–,–,–,–,–,–,–,–,–
COC(=O)[C@@H]1C[C@H](OC(C)=O)C(=O)[C@@H]2[C@@](C)(CCC3CCOC3)[C@H](C(=O)O)CC[C@]21C (some centres not stated),> 10,> 10,> 10,0.91,> 10,–,–,–,–,–,–,–,–,–
COC(=O)[C@@H]1C[C@H](O)C(=O)[C@H]2[C@@]1(C)CC[C@H]1C(=O)O[C@H](c3ccoc3)C[C@]21C [SALVINORIN B],–,–,> 10,–,> 10,–,–,–,–,–,–,–,–,–
COC(=O)[C@@H]1C[C@H](OC(C)=O)C(=O)[C@H]2[C@@]1(C)CC[C@H]1C(=O)O[C@H]([C@]3(O)[C@H](OC)O[C@H](OC)[C@H]3O)C[C@]21C [SALVINICIN A],> 26,> 26,> 10,0.39,> 10,–,–,–,–,–,–,–,–,–
COC(=O)[C@@H]1C[C@H](OC(C)=O)C(=O)[C@H]2[C@@]1(C)CC[C@H]1C(=O)O[C@H](c3nc(C)no3)C[C@]21C,> 170,> 170,> 10,0.056,> 10,–,inactive,–,–,0.43,–,360,–,–
COC(=O)[C@@H]1C[C@H](OC(C)=O)C(=O)[C@H]2[C@@]1(C)CC[C@H]1C(=O)O[C@H](C3=NCCO3)C[C@]21C,> 30,> 30,> 10,0.3,> 10,–,–,–,–,–,–,–,–,–
COC(=O)[C@@H]1C[C@H](OC(C)=O)C(=O)[C@H]2[C@@]1(C)CC[C@H]1C(=O)OCC[C@]21C,> 3,> 3,> 10,3.4,> 10,–,–,–,–,–,–,–,–,–
COC(=O)[C@@H]1C[C@H](OC(C)=O)C(=O)[C@H]2[C@@]1(C)CC[C@H]1C(=O)O[C@H](C3=C[C@@H](OC)O[C@@H]3OC)C[C@]21C,8,> 23,> 10,0.42,3.19,–,–,–,–,2.32,3.28,9700,–,–
COC(=O)[C@@H]1C[C@H](OC(C)=O)C(=O)[C@H]2[C@@]1(C)CC[C@H]1C(=O)O[C@H](c3ccoc3Br)C[C@]21C,–,–,7.62,–,1.45,–,–,104,–,–,–,–,–,–
COC(=O)[C@@H]1C[C@H](OC(C)=O)C(=O)[C@H]2[C@@]1(C)CC[C@H]1C(=O)O[C@H](C3=CC(=O)OC3O)C[C@]21C (some centres not stated),–,–,–,–,–,–,–,–,–,–,2.83,440,–,760
COC(=O)[C@@H]1C[C@H](OC(C)=O)C(=O)[C@H]2[C@@]1(C)CC[C@H]1C(=O)O[C@H](C3=CC(OC)OC3OC)C[C@]21C (some centres not stated),> 20,> 20,> 10,0.44,> 10,–,–,–,–,–,–,–,–,–
